# Source: PubChem
# RGS4 inh – human RGS4 inhibition; hit rate 0.45% among 310,000; P49798; B-score at 10 µM; HEK293 M3R/RGS4 inducible, Fluo-4 calcium flux; stronger effect = higher value; triggered by carbachol at its EC20;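 active = B-score, a plate-corrected calcium signal, over three deviations above library mean, with baseline fluorescence within five deviations of library mean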;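 also: RGS4 expression induced by doxycycline in cells with stable M3 receptor; B-score is computed from the integrated fluorescence ratio over baseline after carbachol; higher B-score means a larger calcium signal and so more RGS4 inhibition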
# Target sequence (P49798 whole entry, looked up): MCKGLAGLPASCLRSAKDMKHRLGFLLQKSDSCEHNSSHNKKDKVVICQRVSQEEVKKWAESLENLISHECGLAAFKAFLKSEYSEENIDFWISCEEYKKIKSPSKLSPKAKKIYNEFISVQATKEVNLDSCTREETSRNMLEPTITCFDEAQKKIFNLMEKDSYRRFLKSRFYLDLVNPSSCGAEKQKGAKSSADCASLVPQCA
# MrgX1 allo act – allosterically activates human MrgX1 receptor signaling. Q96LB2. MrgX1-HEK293, Fluo-4 calcium flux, FDSS; stronger effect = higher value. B-score at 10 µM. hit rate 0.63% among 310,000;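 active = plate-corrected calcium response at least 3 library SD above typical, normal starting fluorescence, not activating the receptor alone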;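 also: compound read alongside a low EC10 to EC30 dose of BAM8-22 agonist; peak minus trough fluorescence over baseline measured at the second addition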
# Target sequence (Q96LB2 whole entry, looked up): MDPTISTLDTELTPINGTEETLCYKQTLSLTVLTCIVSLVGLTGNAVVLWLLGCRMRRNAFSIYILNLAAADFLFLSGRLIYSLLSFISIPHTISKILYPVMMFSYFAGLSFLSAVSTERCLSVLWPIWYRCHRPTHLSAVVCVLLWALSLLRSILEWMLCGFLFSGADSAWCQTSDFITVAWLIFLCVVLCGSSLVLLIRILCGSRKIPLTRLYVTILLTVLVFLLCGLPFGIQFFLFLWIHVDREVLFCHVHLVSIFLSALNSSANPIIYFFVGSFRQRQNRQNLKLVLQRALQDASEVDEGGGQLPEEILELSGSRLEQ
# RGS4 act – potentiators or activators of RGS4 | AID 463111 | hit rate 0.92% among 310,000 | B-score at 10 µM | HEK293 M3R/inducible RGS4, carbachol calcium flux Fluo4; stronger effect = lower value;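 active = B-score of the integrated calcium signal more than 4 SD below the library mean, with starting fluorescence not abnormally high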;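 also: negative B-score means reduced calcium response which marks RGS4 activation or potentiation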
#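 Reagent: ECmax carbachol challenge; Test system: M3R-expressing HEK293 line, RGS4 induced by doxycycline; Schedule: overnight RGS4 induction, 30 min dye load 37 °C, 20 min compound RT; Detection: calcium dye Fluo4 fluorescence; Read-out: Agonist-evoked peak-minus-minimum fluorescence over baseline, integrated ratio, B score.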
# MrgX1 ag – human MrgX1 receptor agonism, primary screen. Q96LB2. MrgX1-HEK293 cells, Fluo-4 calcium fluorescence, agonist mode; stronger effect = higher value. B-score at 10 µM. hit rate 0.44% among 310,000. AID 588627;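 active = calcium response B-score plate-corrected fluorescence ratio at least 3 library SD, with starting fluorescence B-score inside 5 SD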
#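 Material: MrgX1-expressing HEK293 cells; input: 15,000 cells per well; doses: test compound given as first of three sequential additions; schedule: overnight plating before 1 h dye loading; technique: Fluo-4 NW calcium-flux fluorescence, kinetic read; evaluation: baseline-normalised fluorescence change ratio, B-scored; control set: plate-wise positive and negative controls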
# MrgX1 antag – human MrgX1 receptor antagonism, primary screen. Q96LB2. MRGX1-HEK293 calcium flux, Fluo-4, BAM8-22 antagonism; stronger effect = lower value. B-score at 10 µM. hit rate 1.3% among 310,000. AID 588676;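 active = calcium-response B-score plate-corrected more than 3 library SD below zero, starting fluorescence within 5 deviations, no agonist response on first addition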;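 also: peak minus trough fluorescence over baseline after final BAM8-22 challenge near maximal dose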
# RGS4 act valid – RGS4 activation, validation assay; shares compounds with RGS4 act; hit rate 89% among 1,100; HEK293 M3R/RGS4 inducible, carbachol calcium flux Fluo4; AID 602282; inhibition, % at 10 µM;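 active = inhibition above 3 SD of the buffer control wells, cut at about 41% in these data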;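 also: signal is the integrated peak-minus-minimum Fluo4 fluorescence over baseline ratio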
# M3R Ca counter – activity in cells without induced RGS4 expression; shares compounds with RGS4 act; HEK293 M3R non-induced RGS4, Fluo4 calcium flux; after carbachol challenge at its EC90; inhibition, % at 10 µM; hit rate 82% among 1,100;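 active = inhibition exceeding 3 SD of buffer-only control wells, cut at about 26% in these data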;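 also: percent drop in integrated peak-minus-baseline over baseline Fluo4 ratio after carbachol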
# * = called active by the depositor; i = inactive; / = no result shown. The list is not random: actives were taken first. Their share in the collection is about 3.5%.
SMILES,RGS4 inh,MrgX1 allo act,RGS4 act,MrgX1 ag,MrgX1 antag,RGS4 act valid,M3R Ca counter
CCOc1ccc(C(=O)NNC(=O)CCNC(=O)c2ccco2)cc1OC,i,i,i,i,i,/,/
Cc1onc(-c2ccccc2)c1C(=O)NC(=S)NNC(=O)c1ccc(O)cc1,i,i,i,i,i,/,/
Cc1ccccc1OCc1occc1C(=O)Nc1cccc(-n2cnnn2)c1,i,i,i,i,i,/,/
O=C(COC(=O)C1CCN(c2ccc(C(F)(F)F)cn2)CC1)c1ccc(Cl)cc1,i,i,-7.8*,i,i,76*,31*
c1ccc(Cn2c3ccccc3c3nnc(SCCN4CCCCC4)nc32)cc1,i,i,-11*,i,i,93*,90*
O=C(O)CCC(=O)OCC1CCCO1 (centres undefined),i,i,i,i,i,/,/
CC(C)(C)CC(C)(C)NCC(O)COc1ccc2c(c1)CCC2 (centres undefined),i,i,-10*,i,i,92*,55*
COc1ccccc1NC(=O)Cc1noc(CSc2n[nH]c(N)n2)n1,i,i,i,i,i,/,/
CN(CC(=O)Nc1cccc(F)c1)C(=O)c1cc(-c2cccs2)nn1-c1ccccc1,i,i,-9.6*,i,i,76*,43*
Cc1c(-c2cc(Br)ccc2O)nc2cc3c(cc2c1C)OCO3,i,i,i,i,i,/,/
COC(=O)CSc1nc(C)cc(C(F)(F)F)c1C#N,i,i,i,i,i,/,/
CCOC(=O)N1CCC(N2CCN(C3CCCC3)C(CCO)C2)CC1 (centres undefined),i,i,-10*,i,i,89*,59*
CCOc1ccc(CN(C)c2nc(-c3cccnc3)nc3ccccc23)cc1OC,i,i,-9.2*,i,i,76*,43*
COc1ccc(-c2nnc3n2CCCCC3)cc1OC,i,i,i,i,i,/,/
Cc1ccc(NC(=O)c2cc(-c3cccs3)nc3ccccc23)nc1,i,i,-7.9*,i,i,78*,0
CCOC1=C/C(=C/c2c(N)n3nc(-c4ccccc4)sc3nc2=O)C=CC1=O,i,/,-12*,/,/,65*,33*
Cc1ccc(-c2nnc(N3CCCCC3)c3ccccc23)cc1,i,i,i,i,i,/,/
Nc1ccc2c(c1)C(=O)c1ccccc1-2,i,i,i,i,i,/,/
Oc1ccc(-c2nc3ccccc3s2)c(O)c1,i,i,-7.9*,i,i,0,0
COc1ccc(NC2=NCC(Cc3ccc(Br)cc3)S2)cc1 (centres undefined),i,i,-8.8*,i,i,94*,83*
CN1CCC(C2(O)c3ccccc3CCc3ccccc32)CC1,i,i,-10*,i,i,62*,84*
CCn1ccnc1CNC(=O)c1ccc2oc(C(C)C)nc2c1,i,i,-8.2*,i,i,82*,47*
Cc1cc(Cl)c(S(=O)(=O)N2CCN(c3ccccn3)CC2)cc1OCC(=O)NC1CCCCC1,i,i,-8*,i,i,92*,75*
CCOC(=O)c1cc2cc(OCc3ccccc3)ccc2nc1C,i,i,-11*,i,i,78*,76*
O=C(NC1=C(Nc2ccc(Cl)cc2)C(=O)c2ccccc2C1=O)c1ccccc1,i,i,i,i,i,/,/
SMILES,RGS4 inh,MrgX1 allo act,RGS4 act,MrgX1 ag,MrgX1 antag,RGS4 act valid,M3R Ca counter
COC(=O)c1ccc(OCCN2CCCCCC2)cc1,i,i,-7.8*,i,i,66*,84*
CCc1nc(N2CCN(C(=O)c3ccco3)CC2)c2c3c(sc2n1)CCCC3,i,i,i,i,i,/,/
Cc1c(CCOC(=O)CC23CC4CC(CC(C4)C2)C3)sc[n+]1Cc1ccccc1,i,i,-7.7*,i,i,/,/
C=CCNC(=O)c1ccc2nc(-c3ccccc3)c(-c3ccccc3)nc2c1,i,i,-8.9*,i,i,77*,44*
COCCn1c(C)cc(C(=O)CSc2nc(C)c(C)c(C)n2)c1C,i,i,i,i,i,/,/
Cc1cc(NC(=O)CCC(=O)N(CCC(C)C)C(C(=O)NC2CCCC2)c2ccccc2C)no1 (centres undefined),i,i,i,i,i,/,/
CCCc1cc(C(=O)N2CCN(c3ccc(C(F)(F)F)cn3)CC2)sc1C,i,i,-11*,i,i,83*,56*
OC(CN1CCN(C(c2ccccc2)c2ccccc2)CC1)c1ccc(Br)cc1 (centres undefined),i,i,-13*,i,i,92*,79*
O=C(OCCN1CCCCC1)C1(c2ccccc2)CCCC1,i,i,-10*,i,i,92*,92*
O=C(O)CCC(=O)Nc1ccc(C(=O)OC2CCCCC2)cc1,i,i,i,i,i,/,/
COc1ccccc1C(CNC(=O)c1cccc(NS(=O)(=O)c2ccc(C)c(F)c2)c1)N(C)C (centres undefined),i,i,-8.4*,i,i,77*,55*
CN1CCN(C2CCCCC2NS(=O)(=O)c2ccc(Cl)cc2)CC1 (centres undefined),i,i,i,i,i,/,/
Cc1ccc(COc2ccc(CNCCCN3CCCCCC3=O)cc2)cc1,i,i,-12*,i,i,93*,65*
N=C1/C(=C\c2ccc(SCc3ccccc3)o2)C(=O)N=C2SC(CC(=O)N3CCOCC3)=NN12,i,i,i,i,i,/,/
O=C(CSc1ncn[nH]1)Nc1ccc(Cl)c(S(=O)(=O)N2CCOCC2)c1,i,i,i,i,i,/,/
Cc1nc(CN2CCN(Cc3nc(C(c4ccccc4)c4ccccc4)no3)CC2)cs1,i,i,-13*,i,i,92*,79*
COCc1ccc(C(=O)N(C)C2CCCN(Cc3ccccc3F)C2)o1 (centres undefined),i,i,-8.6*,i,i,56*,0
